Assays:
[1] = biological target: Mitogen-activated protein kinase 14 (Homo sapiens, UniProt Q16539); experiment: Inhibition of human p38alpha after 60 mins
Procedure, shortened: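 Radiometric kinase assay measuring incorporation of γ-32P-ATP into biotinylated peptide substrate by human p38α (5 nM). 60 min at 30 °C, phosphoric acid stop, streptavidin capture, scintillation counting; background-subtracted IC50 versus no-inhibitor controls.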

[2] = tested on: Blood; experiment: Inhibition of LPS-induced TNFalpha production in human diluted whole blood at 1 uM after 2 hrs by ELISA; type: functional
[3] = tested on: Blood; experiment: Inhibition of LPS-induced TNFalpha production in human diluted whole blood after 2 hrs by ELISA; type: functional, tissue-based
[4] = tested on: Blood; experiment: Inhibition of LPS-induced TNFalpha production in human diluted whole blood at 0.3 uM after 2 hrs by ELISA; type: functional

Mitogen-activated protein kinase 14, sequence (Q16539 whole entry): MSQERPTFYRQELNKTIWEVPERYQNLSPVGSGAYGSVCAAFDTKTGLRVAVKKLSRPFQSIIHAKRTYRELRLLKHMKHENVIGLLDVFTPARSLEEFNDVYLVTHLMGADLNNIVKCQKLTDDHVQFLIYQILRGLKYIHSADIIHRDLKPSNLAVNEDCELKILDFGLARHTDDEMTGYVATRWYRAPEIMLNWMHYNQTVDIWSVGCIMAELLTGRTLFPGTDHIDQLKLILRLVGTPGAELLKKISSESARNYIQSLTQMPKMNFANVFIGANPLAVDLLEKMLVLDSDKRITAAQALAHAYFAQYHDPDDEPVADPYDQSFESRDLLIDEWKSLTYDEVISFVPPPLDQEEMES

| SMILES | IC50 [1] [nM] | IC50 [3] [nM] | inhibition at 1 µM [2] [%] | inhibition at 0.3 µM [4] [%] |
| --- | --- | --- | --- | --- |
| COc1ccc(C(=O)C(=O)N(C)C)cc1C(=O)N1CCC(Cc2ccc(F)cc2)CC1 | 945 | – | 17 | – |
| COc1cc2occ(C(=O)C(=O)N(C)C)c2cc1C(=O)N1CCC(Cc2ccc(F)cc2)CC1 | 600 | – | 10 | – |
| COc1nc2[nH]cc(C(=O)C(=O)N(C)C)c2cc1C(=O)N1CCC(Cc2ccc(F)cc2)CC1 | 60 | 48 | – | – |
| CN(C)C(=O)C(=O)c1c[nH]c2cc(Cl)c(C(=O)N3CCC(Cc4ccc(F)cc4)CC3)cc12 | 18 | 100 | – | – |

Now from value to molecule, other results behind:

| IC50 [1] [nM] | IC50 [3] [nM] | SMILES | inhibition at 1 µM [2] [%] | inhibition at 0.3 µM [4] [%] |
| --- | --- | --- | --- | --- |
| > 10000 | – | CN(C)C(=O)C(=O)c1ccc2c(c1)C=C(C(=O)N1CCC(Cc3ccc(F)cc3)CC1)C(C(F)(F)F)O2 (centres undefined) | – | – |
| 100 | – | CN(C)C(=O)C(=O)c1nn(C)c2cc(Cl)c(C(=O)N3CCC(Cc4ccc(F)cc4)CC3)cc12 | – | 26 |
| 90 | – | Cc1[nH]c2ccc(C(=O)C(=O)N(C)C)cc2c1C(=O)N1CCC(Cc2ccc(F)cc2)CC1 | – | – |
| 10 | 30 | COc1cc2[nH]cc(C(=O)C(=O)N(C)C)c2cc1C(=O)N1CCC(Cc2ccc(F)cc2)CC1 | – | – |

Source: ChEMBL document CHEMBL1158523, “Piperidine-based heterocyclic oxalyl amides as potent p38 alpha MAP kinase inhibitors” (Bioorg Med Chem Lett, 2010)
